# Measured values reported in ChEMBL document CHEMBL4433233, “Folic acid conjugates of a bleomycin mimic for selective targeting of folate receptor positive cancer cells” (Bioorg Med Chem Lett, 2019).
# The source made the active and inactive calls. The rule behind the calls is not given here.
# Assays:
# IGROV-1 [1] = test: Cytotoxicity against human IGROV1 cells in low folate medium assessed as metabolic activity at 30 uM incubated for 72 hrs by MTS assay relative to control; assay type: functional
# Method in brief: (§1)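 MTS metabolic-activity assay under low folate conditions (RPMI-1640, 10% dialyzed FCS, supplemented with 2 nM FA). Compounds were added as free ligand at 30 or 50 μM for 24, 48 and 72 h. Activity is expressed relative to DMSO control. Each treatment was run in triplicate and each experiment three times; mean ± SEM.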
# KB [2] = test: Cytotoxicity against human KB cells in low folate medium assessed as metabolic activity at 30 uM measured after 72 hrs by MTS assay relative to control; assay type: functional; method in brief: as §1
# MCF7 [3] = test: (§2) Cytotoxicity against human MCF7 cells in low folate medium assessed as metabolic activity at 30 uM incubated for 72 hrs by MTS assay relative to control; assay type: ADME, cell-based; conditions: mcf7, 72 h, 30 µM; method in brief: as §1
# MCF7 [4] = test: Cytotoxicity against human MCF7 cells in high folate medium assessed as reduction in metabolic activity at 50 uM incubated for 24 to 72 hrs by MTS assay; assay type: ADME, cell-based; conditions: mcf7, 50 µM
# Method in brief: (§3)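 MTS assay in standard high folate medium (RPMI-1640 containing 2.3 μM FA, 10% FCS). Cells were treated with 30 or 50 μM compound for 24, 48 and 72 h. Metabolic activity was compared with solvent control.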
# KB [5] = test: Cytotoxicity against human KB cells in low folate medium assessed as metabolic activity at 50 uM measured after 72 hrs by MTS assay relative to control; assay type: functional; method in brief: as §1
# MCF7 [6] = test: Induction of ROS generation in human MCF7 cells at 30 uM incubated for 72 hrs by APF probe-based flow cytometer analysis relative to control; assay type: cell-based; conditions: mcf7, 72 h
# Method in brief: (§4)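 Cells were treated with 30 μM compound. Highly reactive oxygen species were detected with the APF probe, and APF mean fluorescence intensity was measured by FACS and normalized to solvent control.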
# KB [7] = test: Induction of ROS generation in human KB cells at 30 uM incubated for 72 hrs by APF probe-based flow cytometer analysis relative to control; assay type: functional; method in brief: as §4
# IGROV-1 [8] = test: Cytotoxicity against human IGROV1 cells in low folate medium assessed as metabolic activity at 50 uM incubated for 72 hrs by MTS assay relative to control; assay type: functional; method in brief: as §1
# KB [9] = test: Cytotoxicity against human KB cells in low folate medium assessed as reduction in metabolic activity at 50 uM measured after 48 hrs by MTS assay; assay type: functional, cell-based
# Method in brief: (§5)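 MTS assay on KB cells under low folate conditions (RPMI-1640, 10% dialyzed FCS, 2 nM FA). Cells were exposed to 30 or 50 μM compound as free ligand for 24, 48 and 72 h and compared with DMSO control. Treatments in triplicate, experiment repeated three times; mean ± SEM.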
# MCF7 [10] = test: (§6) Cytotoxicity against human MCF7 cells in low folate medium assessed as metabolic activity at 50 uM incubated for 72 hrs by MTS assay relative to control; assay type: ADME, cell-based; conditions: mcf7, 72 h, 50 µM; method in brief: as §1
# KB [11] = test: Cytotoxicity against human KB cells in low folate medium assessed as reduction in metabolic activity at 30 uM measured after 48 hrs by MTS assay; assay type: functional, cell-based; method in brief: as §5
# Homo sapiens = organism: Homo sapiens; test: Displacement of folate-FITC from folate receptor in human KB cells at 25 to 1000 pmol incubated for 10 mins by FITC staining-based FACS analysis; assay type: cell-based
# Method in brief: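 Competition binding in 0.5·10^6 KB cells per experiment. Compound at 25, 50, 100, 250, 500 or 1000 pmol was combined with 50 pmol Folate-FITC. Cell-bound fluorescence was read by FACS as MFI on channel PL-1. Mean ± SEM, N ≥ 5.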
# [12] = Stability in pH 8.5 tris-HCl buffer assessed as cleavage of compound in presence of Fe(ClO4)2 and GSH incubated for 3 hrs by LC-MS analysis; conditions: pH 8.5, 3 h
# MCF7 [13] = test: Cytotoxicity against human MCF7 cells in high folate medium assessed as reduction in metabolic activity at 30 uM incubated for 24 to 72 hrs in the presence of excess folic acid by MTS assay; assay type: ADME, cell-based; conditions: mcf7, 30 µM
# Method in brief: (§7)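 Competition MTS assay in standard RPMI medium (high folate). Cells were co-treated with 30 μM compound plus 150 μM FA, or with 150 μM FA alone, for 24, 48 and 72 h, and metabolic activity was read by MTS.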
# [14] = Binding affinity to iron assessed as formation of iron complex in the presence of Fe(ClO4)2 and GSH after 5 mins by LC-MS analysis
# Method in brief: (§8)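 Conjugate kept in tris-HCl buffer pH 8.5 with two equivalents of Fe(ClO4)2 and 5 mM glutathione. LC-MS was used to follow in situ iron-complex formation and disulphide cleavage products at 5 min, 20 min and for a further 3 h.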
# KB [15] = test: Cytotoxicity against human KB cells in high folate medium assessed as reduction in metabolic activity at 30 uM incubated for 24 to 72 hrs by MTS assay; assay type: functional, cell-based; method in brief: as §3
# IGROV-1 [16] = test: Cytotoxicity against human IGROV1 cells in high folate medium assessed as reduction in metabolic activity at 30 uM incubated for 24 to 72 hrs in the presence of excess folic acid by MTS assay; assay type: functional, cell-based; method in brief: as §7
# DNA = test: Induction of Escherichia coli XL1 Blue pUC18 DNA cleavage assessed as turnover frequency in presence of DTT and 1 equivalent of (NH4)2Fe(SO4)2.6H2O at 1 uM by agarose gel electrophoresis method; assay type: nucleic-acid assay
# Method in brief: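 Supercoiled pUC18 plasmid DNA was incubated at 37 °C with 1 μM iron complex in the presence of DTT as reductant. Strand cleavage was followed and turnover frequency determined.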
# KB [17] = test: Cytotoxicity against human KB cells in high folate medium assessed as reduction in metabolic activity at 30 uM incubated for 24 to 72 hrs in the presence of excess folic acid by MTS assay; assay type: functional, cell-based; method in brief: as §7
# MCF7 [18] = test: Cytotoxicity against human MCF7 cells in low folate medium assessed as reduction in metabolic activity at 1 to 150 uM incubated for 24 to 72 hrs by MTS assay; assay type: ADME, cell-based; conditions: mcf7, 150 µM
# Method in brief: (§9)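 MTS metabolic-activity assay in low folate RPMI-1640 with 10% dialyzed FCS and 2 nM FA. Compound concentrations ran from 1 to 150 μM, with incubation for 24, 48 and 72 h. IC50 values were derived from the concentration-response data.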
# [19] = Retention time of the compound by LC-MS analysis; assay type: physicochemical
# KB [20] = test: Cytotoxicity against human KB cells in low folate medium assessed as reduction in metabolic activity at 1 to 150 uM incubated for 24 to 72 hrs by MTS assay; assay type: functional, cell-based; method in brief: as §9
# IGROV-1 [21] = test: Cytotoxicity against human IGROV1 cells in low folate medium assessed as reduction in metabolic activity at 1 to 150 uM incubated for 24 to 72 hrs by MTS assay; assay type: functional, cell-based; method in brief: as §9
# [22] = as §2; assay type: ADME, cell-based; conditions: MCF7 cells, read-out: Activity; method in brief: as §1
# [23] = as §6; assay type: ADME, cell-based; conditions: MCF7 cells, read-out: Activity; method in brief: as §1
# [24] = Stability in pH 8.5 tris-HCl buffer assessed as compound cleavage in presence of Fe(ClO4)2 and GSH after 5 mins by LC-MS analysis; assay type: physicochemical; conditions: pH 8.5, 5 min; method in brief: as §8
# [25] = Stability in pH 8.5 tris-HCl buffer assessed as cleavage of compound in presence of Fe(ClO4)2 and GSH incubated for 20 mins by LC-MS analysis; assay type: physicochemical; conditions: pH 8.5, 20 min; method in brief: as §8
fold change (FC) (MCF7 [6]),Activity [14],Activity (DNA),Retention_time [19],SMILES,Activity (IGROV-1 [1]),Activity (KB [2]),Activity (MCF7 [4]),Activity (KB [5]),Activity (KB [7]),Activity (IGROV-1 [8]),Activity (Homo sapiens),Activity (MCF7 [13]),Activity (KB [15]),Activity (IGROV-1 [16]),Activity (KB [17]),also measured
1.6,Active,0.16 s⁻¹,–,Nc1nc(O)c2nc(CNc3ccc(C(=O)N[C@@H](CCC(=O)NCCNC(=O)CCCCCCC(=O)NCCCNC(=O)c4ccc(CN(Cc5ccccn5)C(c5ccccn5)c5ccccn5)nc4)C(=O)O)cc3)cnc2n1,82.4%,88.1%,Non-Toxic,62.4%,inactive,58.1%,Active,Non-Toxic,inactive,inactive,inactive,Activity (MCF7 [3]): Non-Toxic; Activity (KB [9]): inactive; Activity (MCF7 [10]): Non-Toxic; Activity (KB [11]): inactive; Stability [12]: Stable
–,–,–,–,Nc1nc2ncc(CNc3ccc(C(=O)N[C@@H](CCC(=O)O)C(=O)O)cc3)nc2c(=O)[nH]1 [FOLIC ACID],–,–,–,–,–,–,–,–,–,–,–,Activity (MCF7 [18]): Non-Toxic
–,–,–,9.12 min,Nc1nc(O)c2nc(CNc3ccc(C(=O)N[C@@H](CCC(=O)NCCNC(=O)CCS)C(=O)O)cc3)cnc2n1,–,–,–,–,–,–,–,–,–,–,–,–
–,–,–,–,Nc1nc(=O)c2nc(CNc3ccc(C(=O)N[C@@H](CCC(=O)O)C(=O)O)cc3)cnc2[nH]1,–,–,–,–,inactive,–,Active,–,–,–,–,Activity (KB [20]): inactive; Activity (IGROV-1 [21]): inactive
–,–,–,8.77 min,Nc1nc(O)c2nc(CNc3ccc(C(=O)N[C@@H](CCC(=O)NCCNC(=O)CCSSC[C@H](NC(=O)CC[C@H](N)C(=O)O)C(=O)NCC(=O)O)C(=O)O)cc3)cnc2n1,–,–,–,–,–,–,–,–,–,–,–,–
1.6,Active,0.19 s⁻¹,–,Nc1nc(O)c2nc(CNc3ccc(C(=O)N[C@@H](CCC(=O)NCCNC(=O)CCSSCCC(=O)NCCCNC(=O)c4ccc(CN(Cc5ccccn5)C(c5ccccn5)c5ccccn5)nc4)C(=O)O)cc3)cnc2n1,47.2%,38.8%,Non-Toxic,11.2%,–,22%,Active,Non-Toxic,inactive,inactive,inactive,"viability at 72 h, 30 µM [22]: 78.9%; fold change (FC) (KB [7]): 3.5; viability at 72 h, 50 µM [23]: 76.4%; Stability [24]: Unstable; Stability [25]: Unstable"
